eIF4E 4G PPI: eIF4E/eIF4G interaction inhibition in translation initiation. P63073+Q04637. TR-FRET eIF4E-eIF4GI(517-606) binding, 2 h. inhibition, % at 21.7 µM. 220,000 compounds, 0.37% hits;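 active = inhibition above about 30%, limit read from the data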;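 note: 0% = full FRET control wells and 100% = background wells lacking eIF4GI fragment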
PERK inh: inhibitors of human PERK kinase; Q9NZJ5; CHO PERK-DD fusion, SEAP luminescence translation reporter; inhibition, % at 5.6 µM; 220,000 compounds, 0.17% hits; AID 1416;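 active = inhibition above the mean inhibition of all tested compounds plus 3 SD, set separately per screening campaign, cut at about 2.9% in these data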;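 note: PERK kinase domain activated by AP20187 dimerizer at 100 nM; 0% = DMSO with dimerizer and 100% = rapamycin at 8.4 µM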
RanGTP-Imp inh: inhibitors of RanGTP-importin-beta interaction, primary screen, biochemical, FRET, CFP-Ran, YFP-importin-beta, homogeneous | AID 2216 | cell-free CFP-Ran/YFP-importin-beta FRET ratio | inhibition, % (no concentration beside the values) | 300,000 compounds, 1.1% hits;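 active = more than half of the replicate wells show a fall in the fluorescence ratio signal beyond about 16%, limit read from the data, passing the limit was not always enough; inconclusive = exactly half of the replicate wells pass the set limit; inactive = fewer than half of replicates pass the limit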;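 note: 0% = DMSO wells and 100% = Ran loaded with GDP instead of GTP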
Hck-Nef inh: blocks Nef-activated human Hck kinase; AID 463187; P08631; 220,000 compounds, 0.68% hits; inhibition, % at 20 µM; Recombinant Hck-YEEI plus Nef, Z-Lyte FRET kinase assay;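 active = Hck-Nef kinase inhibition above about 50%, limit read from the data; inactive = inhibition below that limit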;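 note: 0% = DMSO with Hck plus Nef and 100% = Hck alone without Nef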
Runt-CBFb FRET: blocks binding of human RUNX1 Runt domain to CBFb. Cerulean-Runt/Venus-CBFb FRET ratio 530/480, 1 h. inhibition, % at 20 µM. 220,000 compounds, 0.46% hits. AID 1496;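 active = inhibition over about 50% at 20 µM in the single-dose screen, limit read from the data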;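 note: 0% = DMSO wells and 100% = excess unlabeled CBFb competitor control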
Target sequence (Q01196 whole entry, looked up, the tested form may be a part): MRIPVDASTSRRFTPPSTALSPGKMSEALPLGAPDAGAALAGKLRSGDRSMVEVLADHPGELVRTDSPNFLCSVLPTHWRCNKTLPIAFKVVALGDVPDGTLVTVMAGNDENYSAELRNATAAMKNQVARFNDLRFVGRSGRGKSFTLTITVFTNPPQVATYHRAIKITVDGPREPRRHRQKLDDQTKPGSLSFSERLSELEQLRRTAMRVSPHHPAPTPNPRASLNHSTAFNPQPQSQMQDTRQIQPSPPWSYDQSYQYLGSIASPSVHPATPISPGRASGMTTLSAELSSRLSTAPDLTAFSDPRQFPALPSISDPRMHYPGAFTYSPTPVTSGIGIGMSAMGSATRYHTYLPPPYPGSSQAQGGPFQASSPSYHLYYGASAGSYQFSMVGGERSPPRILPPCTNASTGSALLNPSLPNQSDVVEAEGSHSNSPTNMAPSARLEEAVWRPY
Target sequence (Q13951 whole entry, looked up, the tested form may be a part): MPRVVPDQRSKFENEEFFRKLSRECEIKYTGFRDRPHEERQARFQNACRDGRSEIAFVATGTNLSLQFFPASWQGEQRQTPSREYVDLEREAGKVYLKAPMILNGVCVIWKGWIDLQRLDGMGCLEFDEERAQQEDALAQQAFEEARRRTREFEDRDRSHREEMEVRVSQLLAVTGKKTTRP
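Assay system: Cerulean-tagged RUNX1 Runt domain (FRET donor) fusion protein / Amount: 100 nM each of Venus-CBFb and Cerulean-Runt domain / Medium: Tris buffer pH 7.5 with salts and BSA / Also added: Venus-CBFb 100 nM / Schedule: 1 h complex formation plus 1 h compound treatment, room temperature / Signal: FRET fluorescence / Read-out: loss of energy transfer signal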
Runt-SMMHC FRET: inhibitors of human RUNX1 Runt domain binding to CBFb-SMMHC | Q01196+Q13951 | Cerulean-Runt/Venus-CBFb-SMMHC FRET ratio 530/480, 1 h | inhibition, % at 20 µM | 220,000 compounds, 0.74% hits | AID 1434;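 active = mean inhibition across duplicate retests at 20 µM reaching about 50%, limit read from the data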;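 note: 0% = DMSO wells and 100% = wells with excess untagged CBFb-SMMHC; inhibitors lower the FRET ratio by blocking Runt binding to CBFb-SMMHC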
Numbers without * were called inactive; [ ] = another dose, or the depositor's remark. Rows were chosen to be rich in hits. Some 2.2% of all compounds tested hit in one or more screens of this group.

Cc1cccc(NC(=O)C(C)N2C(=O)c3ccccc3S2(=O)=O)n1 (stereo not drawn) was read as RanGTP-Imp inh -3.
For COc1ccc(C)cc1S(=O)(=O)Nc1cccc(SC)c1 the results were eIF4E 4G PPI 0, PERK inh 0, RanGTP-Imp inh 2, Hck-Nef inh 0, Runt-CBFb FRET 0 and Runt-SMMHC FRET 0.
CCOC(=O)C(=CNNc1cccc(Cl)c1)C(=O)OCC was read as eIF4E 4G PPI 4, PERK inh 1, RanGTP-Imp inh -3, Hck-Nef inh -1, Runt-CBFb FRET 2 and Runt-SMMHC FRET 4.
`CCOC(=O)c1c(C)nn(Cc2cccc(Cl)c2)c1N` gave eIF4E 4G PPI 9, PERK inh 1, RanGTP-Imp inh 2, Hck-Nef inh 0, Runt-CBFb FRET 70* and Runt-SMMHC FRET -1.
CCOC(=O)Cc1c(C)nc2c(-c3ccccc3)c(C)[nH]n2c1=O was read as eIF4E 4G PPI 1, PERK inh 3.0*, RanGTP-Imp inh 1, Hck-Nef inh 0, Runt-CBFb FRET -4 and Runt-SMMHC FRET -11.
For Cc1cc(NC(=O)C(C)SCC(=O)N(C)CC(=O)Nc2ccc(Br)cc2C)no1 (stereo not drawn) the results were RanGTP-Imp inh -2.
CCCCC(=O)Nc1sc2c(c1C#N)CC(C)(C)OC2 was read as eIF4E 4G PPI -3, PERK inh 0, RanGTP-Imp inh 0, Hck-Nef inh 0, Runt-CBFb FRET 2 and Runt-SMMHC FRET 2.
Screening COc1ccc(C(=S)N2CCOCC2)cc1OC(=O)c1ccccc1Cl returned RanGTP-Imp inh -3.
Screening O=C(O)c1cc(-c2ccccc2)n(-c2ccccc2C(=O)O)n1 returned eIF4E 4G PPI 42*, PERK inh 1, RanGTP-Imp inh -2, Hck-Nef inh 1, Runt-CBFb FRET 4 and Runt-SMMHC FRET -6.
For COc1ccc(C2C3=C(CC(C)(C)CC3=O)Nc3c2c(=O)[nH]c2nc(C)nn32)cc1 (stereo not drawn) the results were eIF4E 4G PPI 1, PERK inh 1, RanGTP-Imp inh 46*, Hck-Nef inh 4, Runt-CBFb FRET 87* and Runt-SMMHC FRET 135*.
For c1ccc(-c2nnc(SCC3CCCO3)nc2-c2ccccc2)cc1 (stereo not drawn) the results were eIF4E 4G PPI -2, PERK inh -1, RanGTP-Imp inh 26*, Hck-Nef inh 6, Runt-CBFb FRET -2 and Runt-SMMHC FRET -4.
Screening N#Cc1cc(-c2ccccc2)nn1-c1ccccc1 returned eIF4E 4G PPI 66*[fluorescence artefact?], PERK inh 1, RanGTP-Imp inh 9, Hck-Nef inh -1, Runt-CBFb FRET 19 and Runt-SMMHC FRET 43.
Screening CSc1nc(N(CCO)CCO)c2sc3nc(-c4ccco4)c4c(c3c2n1)CCC4 returned eIF4E 4G PPI 9, PERK inh 1, RanGTP-Imp inh -4, Hck-Nef inh 77*, Runt-CBFb FRET -3 and Runt-SMMHC FRET -20.
For CCOCCCn1c(=NC(C)=O)c(C#N)cc2c(=O)n3ccccc3nc21 the results were eIF4E 4G PPI 3, PERK inh 0, RanGTP-Imp inh 123*, Hck-Nef inh 96*, Runt-CBFb FRET 28 and Runt-SMMHC FRET 88*.
Screening Cc1ncc(CC(=O)n2cc(C(=O)c3cc(F)ccc3O)cn2)s1 returned eIF4E 4G PPI -2, PERK inh 0, RanGTP-Imp inh inconclusive, Hck-Nef inh 45, Runt-CBFb FRET 2 and Runt-SMMHC FRET 5.
`CCC1=Nc2cc(C(=O)NCc3ccco3)ccc2Sc2ccc(C)cc21` gave eIF4E 4G PPI 9, PERK inh 0, RanGTP-Imp inh inconclusive, Hck-Nef inh 7, Runt-CBFb FRET 3 and Runt-SMMHC FRET 3.
`CCCCOCCCN1CC(=O)N2C(C)c3[nH]c4ccccc4c3C[C@H]2C1=O` (stereo partly drawn) gave RanGTP-Imp inh 3.
For O=c1c2ccccc2n(CC(O)CN2CCCCC2)c2ccccc12 (stereo not drawn) the results were eIF4E 4G PPI 1, PERK inh -2, RanGTP-Imp inh 96*, Hck-Nef inh 154*, Runt-CBFb FRET 61* and Runt-SMMHC FRET 81*.
For CCCCn1c(N)c(N(CC)C(=O)c2cc(OC)cc(OC)c2)c(=O)[nH]c1=O the results were eIF4E 4G PPI 1, PERK inh 1, RanGTP-Imp inh 0, Hck-Nef inh 18, Runt-CBFb FRET 0 and Runt-SMMHC FRET -2.
Screening CC(C)(C)N1C(=O)c2ccccc2NC(=O)N1Cc1ccccc1 returned eIF4E 4G PPI -4, PERK inh -1, RanGTP-Imp inh -1, Hck-Nef inh 2, Runt-CBFb FRET 2 and Runt-SMMHC FRET 1.
Screening COc1nc(N)c(S(=O)(=O)c2ccccc2)cc1C#N returned PERK inh 1, RanGTP-Imp inh 12, Hck-Nef inh 5, Runt-CBFb FRET 40 and Runt-SMMHC FRET 99*.
For Cc1ccc(C2CC(=O)C(C=NCCN3CCN(C(=S)Nc4ccccc4)CC3)=C(O)C2)cc1 (stereo not drawn) the results were eIF4E 4G PPI 97*, PERK inh 1, RanGTP-Imp inh inconclusive, Hck-Nef inh -2, Runt-CBFb FRET -5 and Runt-SMMHC FRET -6.
Screening CCOC(=O)c1cccc(NC(=O)/C=C/c2ccc([N+](=O)[O-])cc2)c1 returned eIF4E 4G PPI 15, PERK inh 0, RanGTP-Imp inh 10, Hck-Nef inh 8, Runt-CBFb FRET 2 and Runt-SMMHC FRET 4.
Screening Cc1ccc(Cn2c(=N)c(C(=O)NCC3CCCO3)cc3c(=O)n4cccc(C)c4nc32)cc1 (stereo not drawn) returned RanGTP-Imp inh -3.
CC(C)n1nc(C(=O)Oc2ccc(Cl)cc2)c2ccccc2c1=O was read as eIF4E 4G PPI 4, PERK inh 0, RanGTP-Imp inh 4, Hck-Nef inh 3, Runt-CBFb FRET 0 and Runt-SMMHC FRET -7.
CCN1C(=O)/C(=C/C=C2/CCCN2C)OC1=S was read as eIF4E 4G PPI 3, PERK inh 2, RanGTP-Imp inh 1, Hck-Nef inh 12, Runt-CBFb FRET 3 and Runt-SMMHC FRET 125*.
For O=C(NCC1(c2ccccc2)CCCC1)c1ccccc1Br the results were eIF4E 4G PPI 2, PERK inh 0, RanGTP-Imp inh 0, Hck-Nef inh 1, Runt-CBFb FRET -2 and Runt-SMMHC FRET 4.
Cc1ccc(S(=O)(=O)NCCC(=O)Oc2ccc3ccc(=O)oc3c2)cc1 was read as eIF4E 4G PPI -5, PERK inh 1, RanGTP-Imp inh 8, Hck-Nef inh 93*, Runt-CBFb FRET 36 and Runt-SMMHC FRET 56*.
For Cc1nc(NCCCn2ccnc2)c2ccccc2n1 the results were eIF4E 4G PPI 3, PERK inh 1, RanGTP-Imp inh -1, Hck-Nef inh -7, Runt-CBFb FRET -1 and Runt-SMMHC FRET -4.
Screening Clc1cnc(N/N=C/c2cccs2)c(Cl)c1 returned eIF4E 4G PPI 1, PERK inh 0, RanGTP-Imp inh -4, Hck-Nef inh 1, Runt-CBFb FRET -1 and Runt-SMMHC FRET 2.

High-throughput results (PubChem)
